Reference: publication PMC7581536 (Journal of pharmaceutical and biomedical analysis, 2020)

What was measured:
[1] = tested on: KDMs; conditions: ref [18]–[19]; cited from earlier work
[2] = Pharmacokinetic study of JIB-04 in rats after i.v. and oral administration; format: in vivo, rat
In short: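 Male adult SD rats with jugular vein cannulas. IV: single 5 mg/kg via jugular vein (n=5) as aqueous suspension in 12.5% cremophor EL/12.5% DMSO; blood at 2 min–24 h. Oral: single 15 mg/kg (n=6); blood at 5 min–24 h. Heparinised plasma (4000 rpm, 15 min) held at −80°C. 20 µL plasma precipitated with ACN (5 ng/mL IS, 0.1% acetic acid); UHPLC-MS/MS MRM; non-compartmental analysis per rat.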

[3] = Stability of JIB-04 in rat plasma; format: in vitro ADME; conditions: for RE (deviation from nominal concentration) / Calculated Concentration Mean ± SD: rat plasma; for Calculated Concentration Mean ± SD: n=6
In short: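 Blank rat plasma spiked to 0.5, 1, 50 and 800 ng/mL, six replicates per condition. Held 18 h on bench at room temperature, 24 h in auto-sampler tray, or 3 months at −80°C. Freeze-thaw: three cycles of 2–3 h room-temperature thaw and 12–24 h at −80°C. Quantified against a same-day calibration curve; accuracy as RE%, precision as CV%.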

[4] = Stability of stock solutions; format: physicochemical; conditions: stock solution (DMSO/ACN or ACN), 6 months at −20°C
In short: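 Test compound stock at 2 mg/mL: 10 mg dissolved in 0.5 mL DMSO, then diluted with ACN. Internal standard stock at 100 µg/mL in ACN. Both kept at −20°C for 6 months.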

[5] = Non-specific binding to plastic centrifuge tubes; format: physicochemical; conditions: neat solution, water as matrix
[6] = tested on: KDM5A; conditions: secondary targets KDM4D/4B/4A/6B/4C; ref [18], [20]–[21]; cited from earlier work
[7] = tested on: HIV-1; conditions: T cell lines, via inhibition of SHMT2; ref [23]; cited from earlier work
[8] = rats, oral 15 mg/kg, n=6, NCA (apparent)
[9] = auto-sampler (10 °C 24hr), nominal 0.5 ng/mL
[10] = auto-sampler (10 °C 24hr), nominal 1 ng/mL
[11] = auto-sampler (10 °C 24hr), nominal 50 ng/mL
[12] = auto-sampler (10 °C 24hr), nominal 800 ng/mL
[13] = bench top (18hr, RT), nominal 0.5 ng/mL
[14] = bench top (18hr, RT), nominal 1 ng/mL
[15] = bench top (18hr, RT), nominal 50 ng/mL
[16] = bench top (18hr, RT), nominal 800 ng/mL
[17] = long-term (−80 °C, 3 months), nominal 0.5 ng/mL
[18] = long-term (−80 °C, 3 months), nominal 1 ng/mL
[19] = long-term (−80 °C, 3 months), nominal 50 ng/mL
[20] = long-term (−80 °C, 3 months), nominal 800 ng/mL

**Q.** With `Clc1ccc(NN=C(c2ccccc2)c2ccccn2)nc1` (single isomer, unassigned) [Z-isomer] as the compound, how does the “activity against KDMs” value [1] read?
**A.** inactive

**Q.** What does the source list for `Clc1ccc(N/N=C(\c2ccccc2)c2ccccn2)nc1` [JIB-04]?
**A.** concentrations in pharmacokinetic samples ([2]; rat plasma, i.v. and oral samples): 2 to 6000 ng/mL; plasma concentration ([2]; rats, i.v. 5 mg/kg, after 24 h): 3.0 ± 1.0 ng/mL; plasma concentration ([2]; rats, i.v. 5 mg/kg, at 2 min): 5270 ± 527.2 ng/mL; AUC 0→24 ([2]; rats, i.v. 5 mg/kg, n=5, NCA): 3661.6 ± 371.4 ng·h/mL; AUC 0→inf ([2]; rats, i.v. 5 mg/kg, n=5, NCA): 3678.2 ± 369.0 ng·h/mL; CL ([2]; rats, i.v. 5 mg/kg, n=5, NCA): 22.845 ± 2.362 mL/min/kg; Half-life ([2]; rats, i.v. 5 mg/kg, n=5, NCA): 3.70 ± 0.5 h; MRT ([2]; rats, i.v. 5 mg/kg, n=5, NCA): 2.6 ± 0.3 h; Vd ([2]; rats, i.v. 5 mg/kg, n=5, NCA): 7.3576 ± 1.5306 L/kg; E/Z ratio in plasma ([2]; rats, i.v. samples, 5 min): 72; E/Z ratio in plasma ([2]; rats, i.v. samples, 2 h): 27; E/Z ratio in plasma ([2]; rats, i.v. samples, 24 h): 0.6; time to reach Cmax (range among subjects) ([2]; rats, oral 15 mg/kg): 0.5 ~ 4 h; oral bioavailability (F) ([2]; rats, oral 15 mg/kg vs i.v. 5 mg/kg): 44.4%; AUC 0→24 ([2]; rats, oral 15 mg/kg, n=6, NCA): 4880.8 ± 1015.3 ng·h/mL; AUC 0→inf ([2]; rats, oral 15 mg/kg, n=6, NCA): 4904.7 ± 1019.7 ng·h/mL; Cmax ([2]; rats, oral 15 mg/kg, n=6, NCA): 812.7 ± 201.2 ng/mL; Half-life ([2]; rats, oral 15 mg/kg, n=6, NCA): 3.2 ± 0.2 h; MRT ([2]; rats, oral 15 mg/kg, n=6, NCA): 4.4 ± 0.3 h; Tmax ([2]; rats, oral 15 mg/kg, n=6, NCA): 1.5 ± 1.4 h; CL [2, 8]: 53.903 ± 1.27 mL/min/kg; Vd [2, 8]: 14.9234 ± 3.6699 L/kg; plasma concentration ([2]; rats, oral 15 mg/kg, within 5 min): 122.9 ± 51.0 ng/mL; E/Z ratio in plasma ([2]; rats, oral samples, 5 min): 40; E/Z ratio in plasma ([2]; rats, oral samples, 2 h): 9; E/Z ratio in plasma ([2]; rats, oral samples, 24 h): 2.3; RE (deviation from nominal concentration) [3, 9]: −3.2%; Calculated Concentration Mean ± SD [3, 9]: 0.48 ± 0.01 ng/mL; RE (deviation from nominal concentration) [3, 10]: −3.5%; Calculated Concentration Mean ± SD [3, 10]: 0.97 ± 0.06 ng/mL; RE (deviation from nominal concentration) [3, 11]: −2.7%; Calculated Concentration Mean ± SD [3, 11]: 48.6 ± 3.3 ng/mL; RE (deviation from nominal concentration) [3, 12]: −0.1%; Calculated Concentration Mean ± SD [3, 12]: 799.0 ± 17.5 ng/mL; RE (deviation from nominal concentration) [3, 13]: 1.6%; Calculated Concentration Mean ± SD [3, 13]: 0.51 ± 0.02 ng/mL; RE (deviation from nominal concentration) [3, 14]: −6.9%; Calculated Concentration Mean ± SD [3, 14]: 0.93 ± 0.05 ng/mL; RE (deviation from nominal concentration) [3, 15]: −6.4%; Calculated Concentration Mean ± SD [3, 15]: 46.8 ± 0.7 ng/mL; RE (deviation from nominal concentration) [3, 16]: 2.4%; Calculated Concentration Mean ± SD [3, 16]: 819.0 ± 26.0 ng/mL; RE (deviation from nominal concentration) ([3]; freeze and thaw (−80 °C to RT), nominal 0.5 ng/mL): 1.4%; RE (deviation from nominal concentration) ([3]; freeze and thaw (−80 °C to RT), nominal 1 ng/mL): −0.8%; RE (deviation from nominal concentration) ([3]; freeze and thaw (−80 °C to RT), nominal 50 ng/mL): −2.1%; RE (deviation from nominal concentration) ([3]; freeze and thaw (−80 °C to RT), nominal 800 ng/mL): −0.9%; Calculated Concentration Mean ± SD ([3]; freeze and thaw (−80 °C to RT), three cycles, nominal 0.5 ng/mL): 0.51 ± 0.01 ng/mL; Calculated Concentration Mean ± SD ([3]; freeze and thaw (−80 °C to RT), three cycles, nominal 1 ng/mL): 0.99 ± 0.03 ng/mL; Calculated Concentration Mean ± SD ([3]; freeze and thaw (−80 °C to RT), three cycles, nominal 50 ng/mL): 49.0 ± 1.3 ng/mL; Calculated Concentration Mean ± SD ([3]; freeze and thaw (−80 °C to RT), three cycles, nominal 800 ng/mL): 793.0 ± 16.2 ng/mL; RE (deviation from nominal concentration) [3, 17]: −6.7%; Calculated Concentration Mean ± SD [3, 17]: 0.47 ± 0.02 ng/mL; RE (deviation from nominal concentration) [3, 18]: −6.9%; Calculated Concentration Mean ± SD [3, 18]: 0.93 ± 0.05 ng/mL; RE (deviation from nominal concentration) [3, 19]: −5.6%; Calculated Concentration Mean ± SD [3, 19]: 47.2 ± 1.3 ng/mL; RE (deviation from nominal concentration) [3, 20]: −6.9%; Calculated Concentration Mean ± SD [3, 20]: 745.0 ± 20.8 ng/mL; storage stability of plasma samples ([3]; stored at −80 °C for as long as 3 months): without apparent alteration; degradation in rat plasma ([3]; under the experimental conditions (Table 4)): no significant degradation; stability of stock solution [4]: stable; non-specific binding to plastic centrifuge tubes [5]: strongly binding; inhibitory activity against KDM5A [6]: maximal inhibitory activity; block of HIV-1 Tat expression, transactivation, and virus replication [7]: potently and selectively blocks
